pIC50: −log10 of the molar value. Activity calls are given as the source filed them. The rule behind the calls is not given here.
Key:
HEK-293T = test: Cytotoxicity against human HEK293T cells assessed as reduction in cell viability at 200 uM after 7 hrs by DAPI staining based assay
Method in brief: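 HEK 293T cells transiently transfected with hIDO1 (plus GFP plasmid), treated at 200 μM test compound with 2% final DMSO for 7 h at 37 °C; DMSO as negative control. Cells then washed in PBS, resuspended in PBS with 1 μg/mL DAPI and analysed immediately by flow cytometry to detect apoptotic cells.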

[1] = target: T1, Indoleamine 2,3-dioxygenase 1 (Homo sapiens, UniProt P14902); test: Inhibition of recombinant human IDO1 expressed in Escherichia coli Rosetta (DE3) cells assessed as reduction in kynurenine production using L-tryptophan as substrate at pH 7.4 incubated for 20 mins by HPLC analysis
Target sequence in this assay (P14902 whole entry): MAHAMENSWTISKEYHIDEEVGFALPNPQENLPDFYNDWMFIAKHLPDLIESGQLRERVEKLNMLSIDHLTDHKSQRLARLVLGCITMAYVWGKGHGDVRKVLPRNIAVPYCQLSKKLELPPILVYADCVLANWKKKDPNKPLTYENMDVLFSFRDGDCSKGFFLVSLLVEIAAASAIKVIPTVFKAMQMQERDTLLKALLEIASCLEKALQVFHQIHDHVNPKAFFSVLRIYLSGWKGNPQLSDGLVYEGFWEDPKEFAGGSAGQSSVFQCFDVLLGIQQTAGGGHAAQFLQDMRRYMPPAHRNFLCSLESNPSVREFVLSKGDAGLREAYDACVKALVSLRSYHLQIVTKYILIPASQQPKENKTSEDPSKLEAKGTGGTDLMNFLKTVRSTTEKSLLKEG

[2] = target: T1, Indoleamine 2,3-dioxygenase 1; test: Inhibition of recombinant human IDO1 expressed in Escherichia coli Rosetta (DE3) cells assessed as reduction in kynurenine production using L-tryptophan as substrate incubated for 20 mins by HPLC analysis
Target sequence in this assay (P14902 whole entry): as above

[3] = target: T1, Indoleamine 2,3-dioxygenase 1; test: Inhibition of human IDO1 expressed in HEK293T cells assessed as reduction in kynurenine production using L-tryptophan as substrate incubated for 7 hrs by HPLC analysis; format: cell-based
Target sequence in this assay (P14902 whole entry): as above

[4] = target: T1, Indoleamine 2,3-dioxygenase 1; test: Inhibition of human IDO1 expressed in HEK293T cells assessed as reduction in kynurenine production at 200 uM using L-tryptophan as substrate incubated for 7 hrs by HPLC analysis; format: cell-based
Method in brief: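 HEK 293T cells transiently transfected with full-length hIDO1 in pcDNA6/myc-His (with GFP plasmid to check efficiency); 16–18 h later replated in phenol-red-free DMEM with 10% FBS, 1 mM pyruvate, and added 500 μM L-trp. Compound at 200 μM, 2% final DMSO, 7 h at 37 °C; stopped with TCA (4% final). Kynurenine read by p-DMAB absorbance at 480 nm or by HPLC.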
Target sequence in this assay (P14902 whole entry, looked up): as the sequence (P14902 whole entry) above

Structure (SMILES)	pIC50 [1]	pIC50 [2]	pIC50 [3]	inhibition [4]	Activity (HEK-293T)
c1ccc(-c2nc[nH]n2)cc1	3.24				Non-Toxic
Nc1ccccc1-c1c[nH]nn1		4.48			30%
Cn1cncc1-c1ccccc1O		4.42			Non-Toxic
Cn1cncc1-c1ccccc1N		2.77			Non-Toxic
c1ccc(-n2ccnc2)cc1					Non-Toxic
Nc1ccc(Cl)cc1-n1ccnc1		4.06			Non-Toxic
Clc1cccc(-n2ccnc2)c1		4.39			Non-Toxic
Oc1ccccc1-c1nnn[nH]1		3.15			Non-Toxic
c1ccc(-c2nnn[nH]2)cc1					Non-Toxic
Cn1cncc1-c1ccccc1					Non-Toxic
Clc1cccc(-c2nnn[nH]2)c1		4.00			Non-Toxic
Nc1ccccc1-n1ccnc1		2.89			Non-Toxic
c1ccc(-c2cnn[nH]2)cc1					Non-Toxic
Cn1cncc1-c1cc(Cl)ccc1N		2.92			Non-Toxic
Oc1ccc(Cl)cc1-c1c[nH]nn1					Non-Toxic
Oc1ccccc1-c1c[nH]cn1					Non-Toxic
Oc1ccc(Cl)cc1-c1cnc[nH]1					Non-Toxic
c1ccc(-c2c[nH]cn2)cc1					Non-Toxic

Second part, led by results:

pIC50 [1]	pIC50 [2]	pIC50 [3]	inhibition [4]	Structure (SMILES)	Activity (HEK-293T)
	4.51			Clc1cccc(-c2nnc[nH]2)c1	Non-Toxic
	5.24			Nc1ccccc1-c1nnn[nH]1	Non-Toxic
	6.46			Clc1cccc(-c2c[nH]nn2)c1	Non-Toxic
	4.92			Nc1ccc(Cl)cc1-c1cnc[nH]1	Non-Toxic
	5.70			Nc1ccccc1-c1nnc[nH]1	Non-Toxic
	4.74			Nc1ccccc1-c1cnc[nH]1	Non-Toxic
	4.80			Oc1ccccc1-n1ccnc1	Non-Toxic
	5.82			Nc1ccc(Cl)cc1-c1cnn[nH]1	30%
	4.77			Cn1cncc1-c1cc(Cl)ccc1O	Non-Toxic
	4.89			Cn1cncc1-c1cccc(Cl)c1	Non-Toxic
	6.22			Oc1ccc(Cl)cc1-c1nnc[nH]1	Non-Toxic
	5.59			Clc1cccc(-c2cnc[nH]2)c1	Non-Toxic
	4.51			Oc1ccccc1-c1nnc[nH]1	Non-Toxic
	6.66			Nc1ccc(Cl)cc1-c1nnn[nH]1	Non-Toxic
	4.80			Oc1ccc(Cl)cc1-c1nnn[nH]1	Non-Toxic
	7.46	7.47		Nc1ccc(Cl)cc1-c1nnc[nH]1	Non-Toxic
	5.68		inactive	Oc1ccc(Cl)cc1-n1ccnc1	Non-Toxic
	7.70			Nc1ccc(Br)cc1-c1nc[nH]n1	
	5.64			Oc1ccccc1-c1c[nH]nn1	Non-Toxic
